Data set [1] is classed as in vivo, human (healthy subjects). To be noted: for Increase in T1/2: quizartinib coadministered with ketoconazole; for Tmax / AUC(0-inf) / AUC(0-t) / half-life / Cmax: human, plasma, oral; for AUC(0-inf): AUCinf; for AUC(0-inf) / AUC(0-t) / Cmax: geometric LS mean (SE); for AUC(0-t): AUClast; for half-life: Mean T1/2 (CV%); for Geometric mean CL/F (%CV): quizartinib.
For data set [2] the following is noted: C-QTc model, phase 2 data; ref data on file, Daiichi Sankyo, Inc; cited from earlier work.
Data set [3] in a line: Plasma concentrations of ketoconazole and fluconazole to confirm steady state. It counts as in vivo, human (healthy subjects). To be noted: 200 mg twice daily. In outline: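 Inhibitors were given orally for 8 days (moderate inhibitor: 200 mg twice daily) before the test compound. Blood was drawn before the morning dose on Days 6–8. On Day 8 it was also drawn at 2 and 12 h post-dose for the strong inhibitor, and at 3 and 12 h for the moderate inhibitor. Plasma levels were measured by validated LC–MS/MS and reported as mean ± standard deviation.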

The conditions of data set [4]: ref data on file, Daiichi Sankyo, Inc; cited from earlier work.
Data set [5] is described as follows: 12-lead electrocardiograms: QTcF interval by ICH E14 category. It counts as in vivo, human (healthy subjects). To be noted: single 30-mg dose alone or with ketoconazole or fluconazole.
Data set [6] can be described thus: Safety: adverse event evaluation. It counts as in vivo, human (healthy subjects). In outline:
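Healthy males and females aged 18–55 years were randomised 1:1:1 to strong inhibitor + test compound, moderate inhibitor + test compound, or test compound alone. A single oral 30 mg dose was given on Day 8. The safety population was everyone who received the test compound or ≥1 inhibitor dose. Assessments included physical exams, vital signs, 12‑lead ECG, haematology, chemistry and urinalysis. AEs were graded for severity, relation to study drugs and clinical significance through Day 29.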

[7] abbreviates: AC886 in plasma, (Ketoconazole + Quizartinib)/(Quizartinib).
Setting [8] is: 30 mg, quizartinib in plasma, single 30-mg dose of quizartinib alone.
Setting [9] is: 200 mg, quizartinib in plasma, single 30-mg dose with fluconazole 200 mg twice daily.
[10] abbreviates: 200 mg, quizartinib in plasma, single 30-mg dose with ketoconazole 200 mg twice daily.
Where [11] appears, read: with fluconazole coadministration.
The mark [12] stands for this setting: with ketoconazole coadministration vs quizartinib alone.

Data on four compounds can be found in paper PMC6710528 (British Journal of Clinical Pharmacology, 2019).

Entries after “also recorded” stand apart in the source; their conditions may differ. Like-named read-outs stand apart in the source and are kept apart here.

As to `CC(C)(CO)c1cc(NC(=O)Nc2ccc(-c3cn4c(n3)sc3cc(OCCN5CCOCC5)ccc34)cc2)no1` [AC886], in data set [1] (setting [7]), the “AUCinf, ratio of geometric LS mean (90% CI)” value is 85%. In data set [1] (setting [7]), the “AUClast, ratio of geometric LS mean (90% CI)” value stood at 67%. In addition, the “Cmax, ratio of geometric LS mean (90% CI)” value in data set [1] (setting [7]) is reported as 40%. Besides, the “Median Tmax (min, max)” value in data set [1] (AC886 in plasma, single 30-mg dose of quizartinib alone) is 5.1 h; in data set [1] (AC886 in plasma, single 30-mg quizartinib dose with fluconazole) it was 5.0 h; in data set [1] (AC886 in plasma, single 30-mg quizartinib dose with ketoconazole), 48.0 h. In addition, the “Ratio of geometric LS means of Cmax of AC886 to Cmax of quizartinib” value in data set [1] (fluconazole + quizartinib arm) is recorded as 0.12; in data set [1] (ketoconazole + quizartinib arm), 0.04; in data set [1] (quizartinib arm) it was 0.13. Moreover, in data set [1], the “Increase in T1/2” value was determined as 96%. The “Effect on QTcF, fold lower than quizartinib” value in data set [2] is 10 fold.

In the case of `OC(Cn1cncn1)(Cn1cncn1)c1ccc(F)cc1F` [fluconazole], the “Mean (± standard deviation) plasma concentration” value in data set [3] (predose on Day 6) turned out to be 13.2 ± 4.1 µg/mL; in data set [3] (predose on Day 7), 13.8 ± 3.8 µg/mL; in data set [3] (predose on Day 8), 14.5 ± 3.7 µg/mL.

As to `CC(=O)N1CCN(c2ccc(OCC3COC(Cn4ccnc4)(c4ccc(Cl)cc4Cl)O3)cc2)CC1` (stereo not drawn) [ketoconazole], the “Mean (± standard deviation) plasma concentration” value in data set [3] (predose on Day 6) was 1.5 ± 0.8 µg/mL; in data set [3] (predose on Day 7), 1.4 ± 0.7 µg/mL; in data set [3] (predose on Day 8) it was 1.4 ± 0.8 µg/mL.

Turning to `CC(C)(C)c1cc(NC(=O)Nc2ccc(-c3cn4c(n3)sc3cc(OCCN5CCOCC5)ccc34)cc2)no1` [quizartinib], the “Increase in quizartinib exposure” value in data set [1] (coadministration with moderate CYP3A inhibitor fluconazole) is given as at most 20%. Also, the Tmax in data set [1] (30 mg) and in data set [1] (200 mg) was 4 h throughout. Further, the values for the AUC(0-inf) in data set [1] (setting [8]), in data set [1] (setting [9]) and in data set [1] (setting [10]) were 9630 ng·h/mL, 11500 ng·h/mL and 18700 ng·h/mL, respectively. Moreover, the AUC(0-t) amounted to 9100 ng·h/mL in data set [1] (setting [8]), 10900 ng·h/mL in data set [1] (setting [9]) and 17000 ng·h/mL in data set [1] (setting [10]). For the same compound, the half-life in data set [1] (setting [8]) is 98 h; in data set [1] (setting [9]) it was 112 h; in data set [1] (setting [10]), 145 h. Further, the Cmax stood at 116 ng/mL in data set [1] (setting [9]) and 121 ng/mL in data set [1] (setting [10]). Also, in data set [1] (ketoconazole coadministered with quizartinib), the “Decrease in CL/F” value is 50%. For the same compound, in data set [1], the “Increase in T1/2” value was 46%. For the same compound, the “Median Tmax (min, max)” value in data set [1] (quizartinib in plasma, single 30-mg dose with fluconazole 200 mg twice daily) is 4.0 (2.0, 5.0) [n = 28] h. Moreover, the “Mean T1/2 (CV%)” value in data set [1] (quizartinib in plasma, single 30-mg dose with ketoconazole 200 mg twice daily) was 149 (23.0) [n = 28] h. The “Geometric mean CL/F (%CV)” value in data set [1] (single 30-mg dose of quizartinib alone) was 2.75 (35.9) [n = 29] L/h; in data set [1] (single 30-mg dose with fluconazole 200 mg twice daily), 2.29 (34.3) [n = 28] L/h; in data set [1] (single 30-mg dose with ketoconazole 200 mg twice daily), 1.42 (26.1) [n = 28] L/h. Also, the “Change in CL/F” value in data set [1] (setting [11]) is around 17%. Also, the “Change in mean T1/2” value in data set [1] (setting [11]) is listed as ~ 10%. In addition, the “Increase in geometric LS mean AUCinf” value in data set [1] (setting [11]) was 20%; in data set [1] (setting [12]), 94%. The “Increase in geometric LS mean AUClast” value in data set [1] (setting [11]) turned out to be 20%; in data set [1] (setting [12]), 86%. Further, the “Increase in geometric LS mean Cmax” value in data set [1] (setting [11]) was determined as 11%; in data set [1] (setting [12]) it was 17%. Moreover, in data set [4], the Median effective half-life is 73 h. Besides, the “Vital signs and changes to QTcF, haematology or clinical chemistry” value in data set [5] is “No significant abnormalities in vital signs or changes to QTcF”. In data set [6] (all treatment arms), the Serious adverse events result is reported as “no serious adverse events or deaths occurred; also recorded: no serious AEs observed”. The “Subjects who experienced at least 1 AE” value in data set [6] (fluconazole + quizartinib arm) is 14 (45.2%) subjects (%); in data set [6] (quizartinib + ketoconazole arm), 9 (29.0%) subjects (%); in data set [6] (quizartinib arm) it was 13 (41.9%) subjects (%). The “Subjects with AEs considered possibly related to quizartinib” value was 1 subjects in data set [6] (fluconazole + quizartinib arm), 1 subjects in data set [6] (ketoconazole + quizartinib arm), 5 (5.4%) subjects (%) in data set [6] (overall (n = 93)) and 3 subjects in data set [6] (quizartinib arm). Moreover, the “Subjects who experienced quizartinib-related adverse events” value in data set [6] (overall) came to 5.4%.

As usually defined, the Tmax is the time from dosing to the highest level. A word on the AUC(0-inf): it is the area under the concentration-time curve extrapolated to infinity. High values mean high exposure, low ones low exposure. For orientation: AUC(0-t) means the area under the concentration-time curve up to a stated or last time point. For orientation: half-life means the time in which the quantity being followed falls by half. A lower half-life goes with rapid decline. As usually defined, the Cmax is the highest concentration seen after dosing.
